One test deals with Toll-like receptor 4 (Homo sapiens, UniProt O00206). The test is described as follows: Agonist activity at human TLR4 expressed in HEK293 cells assessed as induction of NF-kB activation-mediated SEAP production after 24 hrs by HTS assay. It is filed as cell-based. An outline of the steps:
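Stable HEK293 lines expressing a single hTLR plus a SEAP reporter, grown in DMEM/10% FBS with selective antibiotics. Seeded at 5 × 10^4 cells/well for 24 h at 37 °C, then treated 24 h. Supernatant mixed with QUANTI-Blue, 1 h at 37 °C, OD 620 nm. Cognate agonists: Pam3CSK4 (TLR2), poly I:C (TLR3), LPS (TLR4), FLA-BS (TLR5), R848 (TLR7). EC50 as mean ± SD.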

Another test has as its target T1, Toll-like receptor 9 (Homo sapiens, UniProt Q9NR96).
T1 sequence (Q9NR96 whole entry): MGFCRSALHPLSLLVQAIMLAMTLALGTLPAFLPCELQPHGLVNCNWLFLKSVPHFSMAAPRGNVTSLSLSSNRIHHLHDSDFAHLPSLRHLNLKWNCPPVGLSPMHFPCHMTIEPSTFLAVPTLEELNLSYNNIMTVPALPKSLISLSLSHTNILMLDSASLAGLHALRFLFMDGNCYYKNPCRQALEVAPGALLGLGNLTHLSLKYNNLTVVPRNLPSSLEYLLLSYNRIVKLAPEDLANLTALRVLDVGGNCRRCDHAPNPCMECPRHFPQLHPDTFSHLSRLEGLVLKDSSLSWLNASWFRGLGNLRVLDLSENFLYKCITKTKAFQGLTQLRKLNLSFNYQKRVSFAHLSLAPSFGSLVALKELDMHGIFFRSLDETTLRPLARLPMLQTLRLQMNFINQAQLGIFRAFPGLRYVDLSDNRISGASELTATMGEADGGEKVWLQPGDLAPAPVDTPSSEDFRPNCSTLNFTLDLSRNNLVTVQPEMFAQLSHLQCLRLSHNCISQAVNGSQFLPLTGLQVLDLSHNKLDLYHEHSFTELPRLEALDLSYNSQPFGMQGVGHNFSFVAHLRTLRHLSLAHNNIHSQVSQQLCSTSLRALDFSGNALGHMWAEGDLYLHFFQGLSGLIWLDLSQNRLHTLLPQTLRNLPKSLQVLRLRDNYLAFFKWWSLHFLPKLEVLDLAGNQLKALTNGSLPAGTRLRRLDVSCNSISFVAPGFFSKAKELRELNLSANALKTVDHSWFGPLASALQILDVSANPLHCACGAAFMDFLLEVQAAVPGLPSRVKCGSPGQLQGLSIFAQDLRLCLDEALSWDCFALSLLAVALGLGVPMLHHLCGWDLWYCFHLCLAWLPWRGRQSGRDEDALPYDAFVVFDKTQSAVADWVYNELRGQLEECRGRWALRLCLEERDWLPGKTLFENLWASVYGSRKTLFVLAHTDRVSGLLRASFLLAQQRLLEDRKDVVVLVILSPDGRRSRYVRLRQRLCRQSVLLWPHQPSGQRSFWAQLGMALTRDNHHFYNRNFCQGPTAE
The test is described as follows: Agonist activity at human TLR9 expressed in HEK293 cells assessed as induction of NF-kB activation-mediated SEAP production after 24 hrs by HTS assay. It is filed as cell-based. In short, it runs like this: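 HEK293 cells stably expressing human TLR8 or TLR9 plus an NF-κB-inducible SEAP reporter, seeded at 5 × 10^4 cells/well for 24 h, then treated for 24 h. Supernatant incubated with QUANTI-Blue at 37 °C for 1 h and OD read at 620 nm. Positive controls were R848 (TLR8) and ODN2006 (TLR9). EC50 reported as mean ± SD.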

Test [1] has as its target Toll-like receptor 3/8/9 (Homo sapiens) (UniProt O15455+Q9NR96+Q9NR97). The test is described as follows: Agonist activity at TLR3/TLR8/TLR9 in human THP1 cells assessed as increase in TNFalpha mRNA level after 12 hrs by qRT-PCR method. It is filed as cell-based. An outline of the steps: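 THP-1 cells (1.5 × 10^6/well) differentiated with PMA (20 nM) for 2 days, then 24 h in fresh RPMI 1640; nonadherent cells removed. Treated with indicated compound concentrations for 12 h, washed with PBS, and mRNA measured by qRT-PCR. Expressed as fold change versus untreated control, poly I:C (5 μg/mL) as reference. Mean ± SD of three independent experiments.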

For test [2], the system named is HeLa. The test is described as follows: Antiproliferative activity against human HeLa cells after 24 hrs by WST1 assay. In kind it is functional, cell-based. In short, it runs like this: (§1)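 Cells seeded at 5 × 10^3/well and left 24 h, then given a concentration series for 24, 48 or 72 h. WST-1 reagent added and incubated at 37 °C for 30 min–2 h until color change; absorbance 450 nm. Growth inhibition = (1 − [sample − background]/[control − background]) × 100. IC50 mean ± SD, three cell preparations.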
In general terms: Tetrazolium assays rely on reduction of a dye to a coloured formazan, in cell work by metabolically active cells.

Test [3] has as its system HMEC. The test can be described thus: Antiproliferative activity against HMEC after 24 hrs by WST1 assay. In kind it is cell-based. Particulars: Homo sapiens. An outline of the steps:
as §1

Test [4] deals with HMEC. The test is described as follows: Antiproliferative activity against HMEC after 48 hrs by WST1 assay. Particulars: Homo sapiens. It is filed as cell-based. An outline of the steps:
as §1

Test [5] concerns HeLa. The test can be described thus: Cell cycle arrest in human HeLa cells assessed as accumulation at S phase at 10 uM after 24 hrs by propidium iodide staining based flow cytometry (reference value: 31%). It is filed as functional. In general terms: Flow cytometry measures light scatter and fluorescence of single cells or particles in a stream.
Test [6] deals with HeLa. The test is described as follows: Cell cycle arrest in human HeLa cells assessed as accumulation at G2/M phase at 10 uM after 24 hrs by propidium iodide staining based flow cytometry (reference value: 17%). In kind it is functional.
In test [7] the test system is HeLa. The test is described as follows: Cell cycle arrest in human HeLa cells assessed as accumulation at G0/G1 phase at 20 uM after 24 hrs by propidium iodide staining based flow cytometry (reference value: 52%). It is filed as functional.
The test system of test [8] is HeLa. The test can be described thus: Cell cycle arrest in human HeLa cells assessed as accumulation at G2/M phase at 20 uM after 24 hrs by propidium iodide staining based flow cytometry (reference value: 17%). In kind it is functional.
The test system of test [9] is HeLa. The test can be described thus: Cell cycle arrest in human HeLa cells assessed as accumulation at G0/G1 phase at 40 uM after 24 hrs by propidium iodide staining based flow cytometry (reference value: 52%). In kind it is functional.
Test [10] deals with HeLa. The test can be described thus: Cell cycle arrest in human HeLa cells assessed as accumulation at S phase after 24 hrs by propidium iodide staining based flow cytometry. It is filed as functional.

A value given as a limit tells only on which side of the number the result lay.

Chain of Toll-like receptor 3/8/9 (Homo sapiens) (O15455 whole entry, looked up, one chain of several): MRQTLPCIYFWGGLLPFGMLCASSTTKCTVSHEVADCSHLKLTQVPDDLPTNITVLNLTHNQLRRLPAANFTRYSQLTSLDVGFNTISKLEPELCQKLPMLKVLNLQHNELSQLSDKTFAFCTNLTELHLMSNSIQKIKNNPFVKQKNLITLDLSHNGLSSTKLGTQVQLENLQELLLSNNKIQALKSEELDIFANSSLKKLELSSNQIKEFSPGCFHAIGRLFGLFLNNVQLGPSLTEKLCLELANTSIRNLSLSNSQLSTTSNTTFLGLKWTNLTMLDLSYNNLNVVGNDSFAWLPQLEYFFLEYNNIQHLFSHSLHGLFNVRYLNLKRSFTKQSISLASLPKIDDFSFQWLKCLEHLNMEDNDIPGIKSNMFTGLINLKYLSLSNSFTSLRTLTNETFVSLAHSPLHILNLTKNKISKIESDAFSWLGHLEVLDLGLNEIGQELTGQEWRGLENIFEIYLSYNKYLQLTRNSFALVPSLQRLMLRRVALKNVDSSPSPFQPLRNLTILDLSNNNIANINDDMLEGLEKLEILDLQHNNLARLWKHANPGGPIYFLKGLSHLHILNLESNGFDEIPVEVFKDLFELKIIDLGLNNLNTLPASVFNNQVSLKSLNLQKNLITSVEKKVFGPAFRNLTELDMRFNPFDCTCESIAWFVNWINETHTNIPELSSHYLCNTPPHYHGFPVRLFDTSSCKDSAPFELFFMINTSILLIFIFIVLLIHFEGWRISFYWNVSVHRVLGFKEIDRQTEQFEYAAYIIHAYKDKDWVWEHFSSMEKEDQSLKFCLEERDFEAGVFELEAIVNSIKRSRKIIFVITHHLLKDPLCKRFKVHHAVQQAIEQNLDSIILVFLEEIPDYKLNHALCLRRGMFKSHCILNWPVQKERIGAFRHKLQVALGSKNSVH
Chain of Toll-like receptor 3/8/9 (Homo sapiens) (Q9NR97 whole entry, looked up, one chain of several): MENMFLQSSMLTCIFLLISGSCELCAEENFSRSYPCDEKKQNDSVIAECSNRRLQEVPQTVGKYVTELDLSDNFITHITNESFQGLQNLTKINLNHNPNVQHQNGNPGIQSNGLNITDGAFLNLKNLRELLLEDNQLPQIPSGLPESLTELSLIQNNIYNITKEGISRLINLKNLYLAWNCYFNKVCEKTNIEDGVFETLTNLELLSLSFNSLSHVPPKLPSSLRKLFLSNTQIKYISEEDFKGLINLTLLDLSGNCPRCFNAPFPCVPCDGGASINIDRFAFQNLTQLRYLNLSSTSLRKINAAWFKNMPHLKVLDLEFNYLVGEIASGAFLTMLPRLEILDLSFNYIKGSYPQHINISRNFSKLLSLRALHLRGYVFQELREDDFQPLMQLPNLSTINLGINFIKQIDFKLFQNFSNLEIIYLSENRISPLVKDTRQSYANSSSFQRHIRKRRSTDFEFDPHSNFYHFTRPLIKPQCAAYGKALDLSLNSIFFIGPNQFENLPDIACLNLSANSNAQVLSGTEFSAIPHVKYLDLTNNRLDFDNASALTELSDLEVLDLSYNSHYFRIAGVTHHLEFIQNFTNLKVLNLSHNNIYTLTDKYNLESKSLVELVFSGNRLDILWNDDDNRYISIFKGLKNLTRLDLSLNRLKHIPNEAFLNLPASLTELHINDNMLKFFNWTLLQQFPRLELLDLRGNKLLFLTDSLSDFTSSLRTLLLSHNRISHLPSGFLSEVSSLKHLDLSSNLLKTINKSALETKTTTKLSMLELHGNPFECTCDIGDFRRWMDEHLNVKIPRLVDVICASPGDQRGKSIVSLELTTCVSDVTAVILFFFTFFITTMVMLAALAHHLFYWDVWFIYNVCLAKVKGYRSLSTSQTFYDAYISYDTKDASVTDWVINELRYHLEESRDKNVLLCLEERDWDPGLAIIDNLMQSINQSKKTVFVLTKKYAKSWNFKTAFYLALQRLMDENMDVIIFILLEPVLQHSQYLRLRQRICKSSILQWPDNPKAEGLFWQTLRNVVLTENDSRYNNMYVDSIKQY
Chain of Toll-like receptor 4 (O00206 whole entry): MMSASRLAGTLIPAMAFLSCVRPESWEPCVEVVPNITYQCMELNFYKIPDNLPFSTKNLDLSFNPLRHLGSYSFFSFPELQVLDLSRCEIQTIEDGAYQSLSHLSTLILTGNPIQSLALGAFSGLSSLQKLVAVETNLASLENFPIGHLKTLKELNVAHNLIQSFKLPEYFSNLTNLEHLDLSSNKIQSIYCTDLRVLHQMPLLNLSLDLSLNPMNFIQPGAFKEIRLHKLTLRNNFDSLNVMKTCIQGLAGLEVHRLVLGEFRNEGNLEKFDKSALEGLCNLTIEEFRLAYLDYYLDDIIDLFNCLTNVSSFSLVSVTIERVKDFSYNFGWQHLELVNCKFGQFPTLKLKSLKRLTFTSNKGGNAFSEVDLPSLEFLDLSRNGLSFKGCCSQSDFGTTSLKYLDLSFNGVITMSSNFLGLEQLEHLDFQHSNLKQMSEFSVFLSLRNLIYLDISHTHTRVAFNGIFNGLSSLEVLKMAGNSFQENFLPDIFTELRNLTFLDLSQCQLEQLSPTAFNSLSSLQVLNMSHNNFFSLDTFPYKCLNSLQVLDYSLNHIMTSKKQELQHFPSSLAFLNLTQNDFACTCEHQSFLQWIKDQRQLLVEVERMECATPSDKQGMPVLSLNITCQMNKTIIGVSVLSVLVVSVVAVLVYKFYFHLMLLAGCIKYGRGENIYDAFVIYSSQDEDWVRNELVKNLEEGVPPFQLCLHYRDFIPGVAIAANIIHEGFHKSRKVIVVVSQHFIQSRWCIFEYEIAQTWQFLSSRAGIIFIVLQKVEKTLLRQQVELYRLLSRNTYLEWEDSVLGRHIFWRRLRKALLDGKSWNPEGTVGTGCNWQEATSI

In general, EC50 refers to the concentration that produces a half-maximal response. As usually defined, the IC50 is the concentration that gives 50% inhibition. A higher IC50 goes with a need for much substance. Turning to `O=[N+]([O-])c1ccc(COc2cc3c(cc2OCc2ccc([N+](=O)[O-])cc2)OC2(C=C3)CCOCC2)cc1`, the 50% effective concentration (EC50) was over 100 µM at Toll-like receptor 4 and 5.66 µM on Toll-like receptor 9. The Activity entry in test [1] is “Dose-dependent effect”; in the test on HeLa [2], “Dose-dependent effect”; with HeLa [5] it was 35%; in the test on HeLa [6], 19%; with HeLa [7] it was 43%; in the test on HeLa [8] it was 20%. The Activity with HeLa [9] was 40%; with HeLa [10], “Dose-dependent effect”. In addition, the IC50 in the test on HeLa [2] is 38.6 µM; in the test with HMEC [3], over 100 µM; in the test with HMEC [4] it was over 100 µM.

These data come from ChEMBL document CHEMBL4014338, “Discovery of Small Molecules as Multi-Toll-like Receptor Agonists with Proinflammatory and Anticancer Activities” (J Med Chem, 2017).
